From ChEMBL document CHEMBL3352728, “Synthesis and biological evaluation of 1,2,3-triazole linked aminocombretastatin conjugates as mitochondrial mediated apoptosis inducers” (Bioorg Med Chem, 2014)
Activity calls are given as the source filed them. The rule behind the calls is not given here.

Tests used:
MCF7 = assay: Cytotoxicity against human MCF7 cells after 48 hrs by MTT assay; type: functional, cell-based; settings: MCF7, 48 h
Outline: (§1)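 MTT assay. Cells seeded at 1×10^4 per well in DMEM with 10% FBS and grown 24 h at 37 °C under CO2. Compounds diluted in medium, vehicle control included, 48 h exposure. MTT (5 mg/mL stock) added for 4 h, formazan dissolved in DMSO, absorbance read at 570 nm. IC50 taken as the average of three independent experiments.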

ACHN = assay: Cytotoxicity against human ACHN cells after 48 hrs by MTT assay; type: functional, cell-based; outline: as §1
A549 [1] = assay: Cytotoxicity against human A549 cells after 48 hrs by MTT assay; type: functional, cell-based; settings: A549, 48 h; outline: as §1
HeLa = assay: Cytotoxicity against human HeLa cells after 48 hrs by MTT assay; type: functional, cell-based; outline: as §1
HepG2 = assay: Cytotoxicity against human HepG2 cells after 48 hrs by MTT assay; type: functional, cell-based; settings: HepG2, 48 h; outline: as §1
A549 [2] = assay: Induction of microtubule network disruption in human A549 cells at 25 nM incubated for 48 hrs by immunohistochemistry; type: cell-based
Outline: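 A549 cells on glass coverslips exposed to 25 nM for 48 h, with CA-4 at 25 nM in parallel. Fixed in 3% paraformaldehyde/0.02% glutaraldehyde and permeabilized in methanol overnight at 4 °C. Blocked with 1% BSA, stained with mouse anti-tubulin primary and FITC-labelled anti-mouse IgG, and examined by fluorescence microscopy for microtubule network integrity.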

A549 [3] = assay: Induction of apoptosis in human A549 cells assessed as apoptotic bodies level at 25 nM incubated for 48 hrs by Hoechst staining based fluorescent microscopy; type: functional, cell-based
Outline: (§2)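 A549 cells, 10,000 per coverslip, cultured 24 h, then exposed to 25 nM for 48 h. Stained with Hoechst 33258 (0.5 mg/mL) for 30 min at 37 °C and washed in PBS. Random fields imaged by fluorescence microscopy and scored qualitatively for chromatin condensation, nuclear fragmentation and apoptotic bodies.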

A549 [4] = assay: Induction of DNA fragmentation in human A549 cells at 25 nM incubated for 48 hrs by agarose gel electrophoresis method; type: functional, cell-based
Outline: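 A549 cells (1×10^6) plated for 24 h, then exposed to 25 nM for 48 h. Cells pelleted and lysed. Lysate treated with SDS and RNase A for 2 h at 56 °C, then proteinase K for 2 h at 37 °C. DNA precipitated with ammonium acetate and cold ethanol, redissolved in TE buffer, and laddering run on 2% agarose gel.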

A549 [5] = assay: Induction of cell cycle arrest in human A549 cells assessed as accumulation at G0/G1 phase at 50 nM after 48 hrs by propidium iodide staining based flow cytometry (reference value: 87.75%); type: functional
A549 [6] = assay: Induction of apoptosis in human A549 cells assessed as caspase-3 activation at 25 nM incubated for 48 hrs by ELISA method; type: functional
Outline: (§3)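 A549 cells treated 48 h at 25 or 50 nM, with CA-4 at 50 nM as reference. Cells pelleted, PBS-washed, lysed 15 min and centrifuged. Supernatant assayed with a colorimetric caspase-3 kit. Mean ± SD from two experiments, each in triplicate.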

Tubulin = assay: Inhibition of tubulin (unknown origin) polymerization incubated for 1 hr by fluorescence assay; type: protein-complex assay, Homo sapiens
A549 [7] = assay: Induction of apoptosis in human A549 cells assessed as caspase-3 activation at 50 nM incubated for 48 hrs by ELISA method; type: functional; outline: as §3
A549 [8] = assay: Induction of cell cycle arrest in human A549 cells assessed as accumulation at G2/M phase at 25 nM after 48 hrs by propidium iodide staining based flow cytometry (reference value: 6.15%); type: functional
Tubulin (Homo sapiens) [9] = target: T1, Tubulin (Homo sapiens) (UniProt P68371+Q9H4B7+P0DPH7+P68366+Q13509+Q71U36+P04350+Q3ZCM7+P07437+P68363+Q9BQE3+Q6PEY2+Q13885+Q9BVA1+Q9BUF5); assay: Inhibition of tubulin (unknown origin) polymerization at 3 uM incubated for 1 hr by fluorescence assay; type: protein-complex assay
Outline: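 Fluorescence-reporter tubulin polymerization kit. PEM buffer with […], compounds at 3 μM final concentration. Fluorescence followed at ex 360/em 420 nm for 1 h at 37 °C. CA-4 positive control. Mean ± SD from two experiments, each in triplicate.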

Tubulin (Homo sapiens) [10] = target: T1, Tubulin (Homo sapiens); assay: Binding affinity to tubulin (unknown origin) incubated for 60 mins by colchicine competition assay; type: protein-complex assay
Outline: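 Tubulin (3 μM) incubated with test agents (5, 10, 15, 20 μM) with and without 3 μM colchicine in 30 mM Tris buffer, 60 min at 37 °C. Tubulin–colchicine fluorescence read at ex 350/em 435 nm. Compound-alone signal subtracted from the compound+colchicine signal, Tris blank subtracted, values normalized to DMSO control. CA-4 positive control, taxol negative control.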

A549 [11] = assay: Induction of cell cycle arrest in human A549 cells assessed as accumulation at G0/G1 phase at 25 nM after 48 hrs by propidium iodide staining based flow cytometry (reference value: 87.75%); type: functional
A549 [12] = assay: Induction of cell cycle arrest in human A549 cells assessed as accumulation at S phase at 25 nM after 48 hrs by propidium iodide staining based flow cytometry (reference value: 4.69%); type: functional
A549 [13] = assay: Induction of cell cycle arrest in human A549 cells assessed as accumulation at subG1 phase at 50 nM after 48 hrs by propidium iodide staining based flow cytometry (reference value: 1.41%); type: functional
A549 [14] = assay: Induction of cell cycle arrest in human A549 cells assessed as accumulation at G2/M phase at 50 nM after 48 hrs by propidium iodide staining based flow cytometry (reference value: 6.15%); type: functional
A549 [15] = assay: Induction of ROS generation in human A549 cells at 25 nM incubated for 48 hrs by DCFH-DA staining based fluorescence assay; type: functional, cell-based
Outline: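 A549 cells exposed to 25 nM for 48 h, then loaded with 5 μM DCFH-DA for 30 min at 37 °C. DCF fluorescence read at ex 485/em 530 nm. CA-4 at 25 nM run in parallel.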

A549 [16] = assay: Induction of mitochondrial membrane potential loss in human A549 cells at 25 nM incubated for 48 hrs by JC1 dye staining based fluorescence assay; type: functional, cell-based
Outline: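 A549 cells exposed to 25 nM for 48 h, then loaded with JC-1 for 20 min at 37 °C. JC-1 green monomer emission (525 nm) compared with red aggregate emission (590 nm) to read depolarization. CA-4 at 25 nM included.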

A549 [17] = assay: Induction of cell cycle arrest in human A549 cells assessed as accumulation at S phase at 50 nM after 48 hrs by propidium iodide staining based flow cytometry (reference value: 4.69%); type: functional
A549 [18] = assay: Induction of cell cycle arrest in human A549 cells assessed as accumulation at subG1 phase at 25 nM after 48 hrs by propidium iodide staining based flow cytometry (reference value: 1.41%); type: functional
A549 [19] = assay: Induction of apoptosis in human A549 cells assessed as chromatin condensation at 25 nM incubated for 48 hrs by Hoechst staining based fluorescent microscopy; type: functional, cell-based; outline: as §2
A549 [20] = assay: Induction of apoptosis in human A549 cells assessed as nuclear fragmentation at 25 nM incubated for 48 hrs by Hoechst staining based fluorescent microscopy; type: functional, cell-based; outline: as §2

Activity (Tubulin (Homo sapiens) [10]) | Compound | IC50 (MCF7) | IC50 (ACHN) | IC50 (A549 [1]) | IC50 (HeLa) | IC50 (HepG2) | Activity (A549 [2]) | Activity (A549 [5]) | Activity (A549 [13]) | Activity (A549 [14]) | Activity (A549 [17]) | other results
 | COc1ccc(/C=C\c2cc(OC)c(OC)c(OC)c2)cc1NC(=O)c1cn(Cc2cccc(Oc3ccccc3)c2)nn1 | 4190 nM | 5740 nM | 2570 nM | 3230 nM | 3720 nM |  |  |  |  |  | 
 | COc1cc(/C=C\c2cc(OC)c(OC)c(OC)c2)cc(NC(=O)c2cn(Cc3cccc(Oc4ccccc4)c3)nn2)c1OC | 4260 nM | 6610 nM | 2680 nM | 5880 nM | 3990 nM |  |  |  |  |  | 
 | COc1ccc(/C=C\c2cc(OC)c(OC)c(OC)c2)c(NC(=O)c2cn(Cc3cccc(Oc4ccccc4)c3)nn2)c1O | 4260 nM | 7410 nM | 3630 nM | 5010 nM | 4680 nM |  |  |  |  |  | 
Active | COc1ccc(/C=C\c2cc(OC)c(OC)c(OC)c2)cc1NC(=O)c1cn(Cc2ccc(F)cc2)nn1 | 597 nM | 1660 nM | 53 nM | 68 nM | 58 nM | Active | 61.99% | 4.36% | 25.73% | 7.93% | Activity (A549 [3]): Active; Activity (A549 [4]): Active; fold change (FC) (A549 [6]): 3; IC50 (Tubulin): 1160 nM; fold change (FC) (A549 [7]): 3; Activity (A549 [8]): 17.57%; inhibition (Tubulin (Homo sapiens) [9]): 66.8%; Activity (A549 [11]): 75.42%; Activity (A549 [12]): 5.49%; Activity (A549 [15]): Active; Activity (A549 [16]): Active; Activity (A549 [18]): 1.52%; Activity (A549 [19]): Active; Activity (A549 [20]): Active
 | COc1ccc(Cn2cc(C(=O)Nc3cc(/C=C\c4cc(OC)c(OC)c(OC)c4)ccc3OC)nn2)cc1 | 3720 nM | 3310 nM | 2140 nM | 2950 nM | 2080 nM |  |  |  |  |  | 
 | COc1cc(/C=C\c2cc(OC)c(OC)c(OC)c2)cc(NC(=O)c2cn(Cc3ccc(F)cc3)nn2)c1OC | 897 nM | 3090 nM | 66 nM | 320 nM | 1360 nM |  |  |  |  |  | 
Active | COc1ccc(Cn2cc(C(=O)Nc3cc(/C=C\c4cc(OC)c(OC)c(OC)c4)cc(OC)c3OC)nn2)cc1 | 818 nM | 1700 nM | 44 nM | 81 nM | 98 nM | Active | 62.01% | 3.46% | 26.63% | 7.9% | Activity (A549 [3]): Active; Activity (A549 [4]): Active; fold change (FC) (A549 [6]): 3; IC50 (Tubulin): 950 nM; fold change (FC) (A549 [7]): 3; Activity (A549 [8]): 21.37%; inhibition (Tubulin (Homo sapiens) [9]): 70.9%; Activity (A549 [11]): 69.59%; Activity (A549 [12]): 7.84%; Activity (A549 [15]): Active; Activity (A549 [16]): Active; Activity (A549 [18]): 1.2%; Activity (A549 [19]): Active; Activity (A549 [20]): Active
inactive | CC(=O)O[C@H]1C(=O)[C@@]2(C)[C@H]([C@H](OC(=O)c3ccccc3)[C@]3(O)C[C@H](OC(=O)[C@H](O)[C@@H](NC(=O)c4ccccc4)c4ccccc4)C(C)=C1C3(C)C)[C@]1(OC(C)=O)CO[C@@H]1C[C@@H]2O |  |  |  |  |  |  |  |  |  |  | 

Compound | Activity (Tubulin (Homo sapiens) [10]) | IC50 (MCF7) | IC50 (ACHN) | IC50 (A549 [1]) | IC50 (HeLa) | IC50 (HepG2) | Activity (A549 [2]) | Activity (A549 [5]) | Activity (A549 [13]) | Activity (A549 [14]) | Activity (A549 [17]) | other results
COc1ccc(/C=C\c2cc(OC)c(OC)c(OC)c2)cc1O [COMBRETASTATIN A4] | Active |  | 5 nM | 52 nM | 18 nM |  | Active | 61.32% | 4.11% | 26.48% | 8.09% | 
